Laboratory results taken from PMC3904296 (Journal of medicinal chemistry, 2013).

Legend:
[1] = target: CB1Rs endogenously expressed in Neuro2A cells (Mus musculus, UniProt P47746); assay: Adenylyl cyclase assay in Neuro2A cells; assay type: cell-based; settings: for antagonism of AC-inhibition produced by the CB1R full agonist 3: 1 μM concentration of antagonist, 10^−7 M concentration of 3, Figure 3B; for inhibition of AC-activity via CB1Rs (concentration-effect curves): Neuro2A cells, Figure 3A
[2] = system: male NIH Swiss mice; assay: Oral EtOH self-administration; assay type: in vivo; settings: 10 mg/kg i.p. daily for 10 days
[3] = target: CB2Rs in CHO-hCB2 cells (Homo sapiens, UniProt P34972); assay: Adenylyl cyclase assay in CHO-hCB2 cells; assay type: cell-based; settings: Figure 4A
[4] = system: CHO-WT cells; assay: Adenylyl cyclase assay in CHO-WT cells not expressing CB2Rs; assay type: cell-based; settings: Figure 4B
[5] = system: CB1Rs; settings: cited from earlier work
[6] = system: male NIH Swiss mice; assay: Thermoregulation assay; assay type: in vivo; settings: 10 mg/kg intraperitoneal, Figure 5
Procedure, shortened: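 Under isoflurane, a glass-encapsulated radiotelemetry probe was implanted in the peritoneal cavity. Mice recovered at least 7 days and were housed singly. On test days they were weighed, and baseline core temperature was recorded for at least 1 h. Drug or equal-volume vehicle was then injected, 4–8 mice per group. […] Data are mean ± SEM, analysed by one-way ANOVA with Tukey post-test.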

Chain of CB1Rs endogenously expressed in Neuro2A cells (P47746 whole entry): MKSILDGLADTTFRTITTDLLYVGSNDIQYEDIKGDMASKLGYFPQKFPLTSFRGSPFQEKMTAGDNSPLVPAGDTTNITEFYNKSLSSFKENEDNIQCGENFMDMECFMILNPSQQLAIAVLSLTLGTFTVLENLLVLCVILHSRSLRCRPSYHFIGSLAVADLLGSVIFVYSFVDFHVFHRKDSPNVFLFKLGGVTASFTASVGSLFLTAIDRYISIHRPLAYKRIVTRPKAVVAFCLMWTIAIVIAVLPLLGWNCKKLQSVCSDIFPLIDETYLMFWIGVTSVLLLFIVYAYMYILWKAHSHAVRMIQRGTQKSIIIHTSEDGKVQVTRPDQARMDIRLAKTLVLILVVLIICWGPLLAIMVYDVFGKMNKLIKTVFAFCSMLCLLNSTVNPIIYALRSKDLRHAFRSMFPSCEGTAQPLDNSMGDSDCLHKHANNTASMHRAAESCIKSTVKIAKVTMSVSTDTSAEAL
Chain of CB2Rs in CHO-hCB2 cells (P34972 whole entry): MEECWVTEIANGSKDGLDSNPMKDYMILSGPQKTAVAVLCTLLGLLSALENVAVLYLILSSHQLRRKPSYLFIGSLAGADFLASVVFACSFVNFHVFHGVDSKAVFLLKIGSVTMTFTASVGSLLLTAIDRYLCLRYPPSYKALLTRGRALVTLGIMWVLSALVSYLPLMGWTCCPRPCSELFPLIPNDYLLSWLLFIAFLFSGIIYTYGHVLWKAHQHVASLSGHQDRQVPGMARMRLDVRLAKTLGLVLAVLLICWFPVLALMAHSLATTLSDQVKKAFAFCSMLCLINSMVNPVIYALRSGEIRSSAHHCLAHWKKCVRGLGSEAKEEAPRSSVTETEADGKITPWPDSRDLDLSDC

Compound: CC1=CC[C@@H]2[C@@H](C1)c1c(O)cc(CC#CCCCNS(C)(=O)=O)cc1OC2(C)C [Compound O-2050, reference compound]
- antagonism of AC-inhibition produced by the CB1R full agonist 3 [1]: significantly antagonized AC-inhibition

Compound: Cc1c(C(=O)NN2CCCCC2)nn(-c2ccc(Cl)cc2Cl)c1-c1ccc(Cl)cc1 [rimonabant, reference compound]
- EtOH preference (two-bottle choice, 10% EtOH vs water) [2]: decreased EtOH preference
- body weight across the treatment period [2]: decreased body weight
- total fluid consumption [2]: without altering total fluid intake

Compound: CCCCn1cc(-c2ccc3ccccc3c2)c2cccc(OC)c21 [Compound 30, 1-Butyl-7-methoxy-3-(naphthalen-2-yl)-1H-indole]
- antagonism of AC-inhibition produced by the CB1R full agonist 3 [1]: antagonize AC-inhibition produced by CB1R-agonist
- inhibition of AC-activity via CB1Rs (concentration-effect curves) [1]: very little inhibition of AC-activity
- inhibition of AC-activity at CB2Rs (concentration-effect curves) [3]: 40–50%
- modification of AC-activity in CHO-WT cells [4]: neither 27 nor 30 significantly modified AC-activity
- EtOH preference (two-bottle choice, 10% EtOH vs water) [2]: reduced EtOH preference
- body weight across the treatment period [2]: did not decrease body weight
- total fluid consumption [2]: without affecting total fluid consumption

Compound: CCCCn1cc(C(=O)c2cccc3ccccc23)c2cccc(O)c21 [Compound 4, reference compound]
- inhibition of AC-activity via CB1Rs (concentration-effect curves) [1]: 50–60%
- intrinsic activity at CB1Rs in [35S]GTPγS functional assay [5]: lacks intrinsic activity

Compound: CCCCn1cc(C(=O)c2cccc3ccccc23)c2ccccc21 [Compound 3, (1-butyl-1H-indol-3-yl)(naphthalen-1-yl)methanone]
- hypothermic effect (core body temperature) [6]: elicited a profound hypothermic effect

Compound: CCCCn1cc(Cc2cccc3ccccc23)c2cccc(OC)c21 [Compound 27, 1-Butyl-7-methoxy-3-(naphthalen-1-ylmethyl)-1H-indole]
- antagonism of AC-inhibition produced by the CB1R full agonist 3 [1]: antagonize AC-inhibition produced by CB1R-agonist
- inhibition of AC-activity via CB1Rs (concentration-effect curves) [1]: very little inhibition of AC-activity
- inhibition of AC-activity at CB2Rs (concentration-effect curves) [3]: 40–50%
- modification of AC-activity in CHO-WT cells [4]: neither 27 nor 30 significantly modified AC-activity
- EtOH preference (two-bottle choice, 10% EtOH vs water) [2]: reduced EtOH preference
- body weight across the treatment period [2]: did not decrease body weight
- total fluid consumption [2]: without affecting total fluid consumption
